Measurements taken from ChEMBL document CHEMBL1148748, “Synthesis of specific bivalent probes that functionally interact with 5-HT(4) receptor dimers” (J Med Chem, 2007).

Key:
[1] = molecular target: T1, 5-hydroxytryptamine receptor 4 (Homo sapiens, UniProt Q13639); assay: Agonist activity at human 5HT4e receptor expressed in C6 cells assessed as cAMP accumulation relative to 5HT; format: functional, cell-based; design: concentration or dose not given beside the values
Summary of the method: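 C6 glial cells stably expressing h5-HT4(e), serum-starved 4 h, preincubated 15 min with 5 mM theophylline plus 10 µM pargyline, then compound with or without 5-HT (1 µM) 15 min at 37 °C; stopped with ice-cold 20% perchloric acid, neutralized; cAMP by radioimmunoassay; expressed as % of 5-HT response; two experiments in triplicate.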

[2] = molecular target: T1, 5-hydroxytryptamine receptor 4; assay: Displacement of [3H]GR-113808 from human 5HT4e receptor expressed in C6 cells; format: cell-based
[3] = molecular target: T1, 5-hydroxytryptamine receptor 4; assay: Activity at 5HT4 receptor fused with RLuc and YFP fusion proteins expressed in CHO cells by BRET dimerization assay relative to control; format: functional, cell-based; design: concentration or dose not given beside the values
Summary of the method: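 CHO cells transiently cotransfected (Jet-PEI, 8 µg DNA per 100 mm dish) with C-terminal 5-HT4R-RLuc and 5-HT4R-YFP at equimolar amounts; membrane preparations incubated with ligand (1 µM, or dose-response) at 25 °C; coelenterazine h 5 µM final; 530/485 nm emission ratio minus RLuc-alone ratio gives BRET, in mBU; % of control; three experiments in duplicate.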

[4] = molecular target: T1, 5-hydroxytryptamine receptor 4; assay: Binding affinity to Rluc fused 5HT4 receptor expressed in CHO cells; format: cell-based
[5] = molecular target: T1, 5-hydroxytryptamine receptor 4; assay: Binding affinity to YFP fused 5HT4 receptor expressed in CHO cells; format: cell-based

T1 sequence (Q13639 whole entry): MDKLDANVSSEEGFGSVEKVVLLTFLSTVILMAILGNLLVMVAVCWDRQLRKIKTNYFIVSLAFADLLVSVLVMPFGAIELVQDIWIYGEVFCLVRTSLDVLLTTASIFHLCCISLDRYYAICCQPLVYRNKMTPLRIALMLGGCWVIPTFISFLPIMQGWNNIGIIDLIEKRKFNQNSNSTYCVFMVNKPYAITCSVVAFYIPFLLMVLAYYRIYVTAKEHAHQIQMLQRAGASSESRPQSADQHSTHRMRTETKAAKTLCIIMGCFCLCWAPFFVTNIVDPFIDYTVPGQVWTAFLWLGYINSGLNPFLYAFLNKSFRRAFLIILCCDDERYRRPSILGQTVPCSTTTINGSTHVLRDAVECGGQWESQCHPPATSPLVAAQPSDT

| SMILES | Activity [1] | Ki [2] | Activity [3] | Ki [4] | Ki [5] |
| --- | --- | --- | --- | --- | --- |
| COc1cc(N)c(Cl)cc1C(=O)OCCN1CCC(CNC(=O)CCCN(CC#Cc2ccc(C#CCN(CCCC(=O)NCC3CCN(CCOC(=O)c4cc(Cl)c(N)cc4OC)CC3)C(=O)OC(C)(C)C)cc2)C(=O)OC(C)(C)C)CC1 | 1% | 25 nM | 115% |  |  |
| COc1cc(N)c(Cl)cc1C(=O)OCCN1CCC(CNC(=O)CN(CC#Cc2ccc(C#CCN(CC(=O)NCC3CCN(CCOC(=O)c4cc(Cl)c(N)cc4OC)CC3)C(=O)OC(C)(C)C)cc2)C(=O)OC(C)(C)C)CC1 | 49% | 44 nM | 107% |  |  |
| COc1cc(N)c(Cl)cc1C(=O)OCCN1CCC(NC(=O)CCCCCNC(=O)C2CCN(CCOC(=O)c3cc(Cl)c(N)cc3OC)CC2)CC1 | 46% | 7 nM | 108% |  |  |
| COc1cc(N)c(Cl)cc1C(=O)OCCN1CCC(NC(=O)CCCN(CCCc2ccc(CCCN(CCCC(=O)NC3CCCCC3)C(=O)OC(C)(C)C)cc2)C(=O)OC(C)(C)C)CC1 | 17% | 34 nM | 105% |  |  |
| COc1cc(N)c(Cl)cc1C(=O)OCCN1CCC(CNC(=O)CCCN(CC#Cc2cccc(C#CCN(CCCC(=O)NCC3CCN(CCOC(=O)c4cc(Cl)c(N)cc4OC)CC3)C(=O)OC(C)(C)C)c2)C(=O)OC(C)(C)C)CC1 | 6% | 40 nM | 108% |  |  |
| COc1cc(N)c(Cl)cc1C(=O)OCCN1CCCCC1 | 45% |  | 101% |  |  |
| COc1cc(N)c(Cl)cc1C(=O)OCCN1CCC(NC(=O)CCCCCCCCCCNc2nc(NCCCCCCCCCCC(=O)NC3CCN(CCOC(=O)c4cc(Cl)c(N)cc4OC)CC3)nc(NCc3ccccc3)n2)CC1 | 12% |  | 114% |  |  |
| Cn1cc(C(=O)OCC2CCN(CCNS(C)(=O)=O)CC2)c2ccccc21 | 1% |  | 99% |  | 0.7 nM |
| COc1cc(N)c(Cl)cc1C(=O)OCCN1CCC(NC(=O)CCCCCCCCCCN(CCCCCCCCCCC(=O)NC2CCN(CCOC(=O)c3cc(Cl)c(N)cc3OC)CC2)CC(=O)NCC2CCNCC2)CC1 | 10% |  | 114% |  |  |
| COc1cc(N)c(Cl)cc1C(=O)OCCN1CCC(NC(=O)CCCCCCCCCCNC(=O)C2CCN(CCOC(=O)c3cc(Cl)c(N)cc3OC)CC2)CC1 | 5% |  | 110% |  |  |
| COc1cc(N)c(Cl)cc1C(=O)OCCN1CCC(CCNC(=O)CCCCCCCCCCC(=O)NCCC2CCN(CCOC(=O)c3cc(Cl)c(N)cc3OC)CC2)CC1 | 6% | 9 nM | 108% |  |  |

More lines, main results first:

| Activity [1] | Ki [2] | Activity [3] | Ki [4] | SMILES | Ki [5] |
| --- | --- | --- | --- | --- | --- |
| 5% | 23 nM | 108% |  | COc1cc(N)c(Cl)cc1C(=O)OCCN1CCC(CNC(=O)CCCN(CCCc2cccc(CCCN(CCCC(=O)NCC3CCN(CCOC(=O)c4cc(Cl)c(N)cc4OC)CC3)C(=O)OC(C)(C)C)c2)C(=O)OC(C)(C)C)CC1 |  |
| 18% | 19 nM | 114% |  | COc1cc(N)c(Cl)cc1C(=O)OCCN1CCC(CNC(=O)CN(CCCc2ccc(CCCN(CC(=O)NCC3CCN(CCOC(=O)c4cc(Cl)c(N)cc4OC)CC3)C(=O)OC(C)(C)C)cc2)C(=O)OC(C)(C)C)CC1 |  |
| 9% | 15 nM | 115% |  | COc1cc(N)c(Cl)cc1C(=O)OCCN1CCC(CNC(=O)CCCN(CCCc2ccc(CCCN(CCCC(=O)NCC3CCN(CCOC(=O)c4cc(Cl)c(N)cc4OC)CC3)C(=O)OC(C)(C)C)cc2)C(=O)OC(C)(C)C)CC1 |  |
| 35% | 18 nM | 106% |  | COc1cc(N)c(Cl)cc1C(=O)OCCN1CCC(NC(=O)CCCN(CC#Cc2ccc(C#CCN(CCCC(=O)NC3CCN(CCOC(=O)c4cc(Cl)c(N)cc4OC)CC3)C(=O)OC(C)(C)C)cc2)C(=O)OC(C)(C)C)CC1 |  |
| 21% | 12 nM | 118% | 10 nM | COc1cc(N)c(Cl)cc1C(=O)OCCN1CCC(NC(=O)CCCN(CCCc2ccc(CCCN(CCCC(=O)NC3CCN(CCOC(=O)c4cc(Cl)c(N)cc4OC)CC3)C(=O)OC(C)(C)C)cc2)C(=O)OC(C)(C)C)CC1 | 10 nM |
| 8% | 8 nM | 109% |  | COc1cc(N)c(Cl)cc1C(=O)OCCN1CCC(NC(=O)CCCN(CC#Cc2cccc(C#CCN(CCCC(=O)NC3CCN(CCOC(=O)c4cc(Cl)c(N)cc4OC)CC3)C(=O)OC(C)(C)C)c2)C(=O)OC(C)(C)C)CC1 |  |
